Source: PubChem BioAssay (The Scripps Research Institute Molecular Screening Center)
MBD2 inh: inhibitors of human MBD2 binding to methylated oligonucleotide. Q9UBB5. TR-FRET. inhibition, % at 4.4 µM. 370,000 tested, 0.31% active. AID 686964; in the data active = inhibition above about 13%
ARFGAP1 inhibitor: inhibitors of rat ARFGAP1. 360,000 tested, 0.26% active. Q62848. Arfgap1-stimulated ARF1 GTP hydrolysis, GDP FP detection. inhibition, % at 16.5 µM;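 active = inhibition above a per-plate limit, mean inhibition of low control wells plus 3 SD, cut at about 25% in these data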;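 note: 0% = DMSO wells with enzyme and 100% = wells lacking Arfgap1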
Target sequence (Q62848 1-136 limits assumed): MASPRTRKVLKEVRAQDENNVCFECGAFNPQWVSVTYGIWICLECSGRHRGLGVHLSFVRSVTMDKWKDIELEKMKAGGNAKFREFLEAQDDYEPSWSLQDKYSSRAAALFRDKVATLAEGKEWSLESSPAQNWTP
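Assay system: Rat Arfgap1 GAP domain (His6, aa 1-136), purified enzyme | Buffer or medium: HEPES 25 mM pH 7.5, NaCl 150 mM, MgCl2, DTT | Schedule: GTP hydrolysis reaction 2 h at 25 °C | Signal: FP of antibody-bound GDP Alexa 633 tracer, ex 620/em 688 nm | Measure: Percent inhibition of Arfgap1-stimulated GTP hydrolysis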
TCR CD3 inh: human TCR-CD3 binding inhibition | TAMRA-labeled TCR probe fluorescence, biochemical | inhibition, % at 9.4 µM | 360,000 tested, 0.37% active | AID 651800;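 note: recombinant mutant TCR 2C K166C tagged with TAMRA read by polarization; 0% = receptor in buffer alone and 100% = receptor with positive control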
UHRF1 MBD2 ctr: UHRF1 methyl-DNA binding inhibition; Q96T88; 370,000 tested, 0.75% active; AID 687016; inhibition, % at 4.4 µM; UHRF1 binding to methylated oligo, TR-FRET; in the data active = inhibition above about 21%;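 note: UHRF1 SRA domain binding a hemimethylated CpG hairpin DNA probe; 0% = median of test compound wells and 100% = reference inhibitor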
ASAP1 inh: ASAP1 ArfGAP inhibition. ASAP1-stimulated ARF1 GTP hydrolysis, GDP FP detection. inhibition, % at 16.5 µM. 360,000 tested, 0.19% active. AID 624377. Q9ULH1; in the data active = inhibition above about 25%;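 note: 0% = vehicle with enzyme and substrate and 100% = no enzyme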
Target sequence (Q9ULH1 325-724 limits assumed): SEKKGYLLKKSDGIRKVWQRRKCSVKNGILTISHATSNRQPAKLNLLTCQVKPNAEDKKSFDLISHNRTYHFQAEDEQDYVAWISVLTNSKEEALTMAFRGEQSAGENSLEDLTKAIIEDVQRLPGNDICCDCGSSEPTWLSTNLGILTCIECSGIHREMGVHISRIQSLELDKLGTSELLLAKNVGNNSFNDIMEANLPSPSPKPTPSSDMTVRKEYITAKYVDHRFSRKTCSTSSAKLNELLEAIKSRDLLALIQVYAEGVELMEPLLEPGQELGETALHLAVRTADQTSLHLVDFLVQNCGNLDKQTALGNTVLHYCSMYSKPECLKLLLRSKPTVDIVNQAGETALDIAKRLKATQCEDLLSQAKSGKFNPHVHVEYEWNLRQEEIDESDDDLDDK
LEDGF integ inh: blocks HIV-1 LEDGF/p75-dependent DNA integration. TR-FRET IN-LEDGF/p75 DNA integration, Eu/Cy5. 370,000 tested, 0.64% active. inhibition, % at 3.7 µM. AID 743269;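 active = inhibition above the screen-wide mean plus 3 SD, cut at about 13% in these data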;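 note: signal is the Cy5 over europium emission ratio at 671 and 618 nm; 0% = plate median of compound wells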
BSA probe FL: counter-screen for TCR-CD3 interaction inhibitors: BSA probe; shares compounds with TCR CD3 inh; TAMRA-labeled BSA probe fluorescence counterscreen; inhibition, % at 9.4 µM; 1,200 tested, 10% active; AID 652035; in the data active = inhibition above about 23%;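 note: 0% = buffer low control and 100% = reference high control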
TCR-CD3 conf: TCR-CD3 interaction inhibition, confirmation; inhibition, % at 9.4 µM; TAMRA-labeled TCR probe fluorescence binding assay; shares compounds with TCR CD3 inh; AID 652036; 1,200 tested, 48% active
* = called active by the depositor; . = not tested or not shown. This is a sample that favours compounds with a hit; in the whole collection about 2% have one here. Cut-off read from the data, not from the text of the source, unless noted: active = inhibition above about 19%; inactive = the rest.

SMILES	MBD2 inh	ARFGAP1 inhibitor	TCR CD3 inh	UHRF1 MBD2 ctr	ASAP1 inh	LEDGF integ inh	BSA probe FL	TCR-CD3 conf
Cc1ccc(S(=O)(=O)N2C[C@H]3C(=O)C[C@@H](c4ccccc4)N(S(=O)(=O)c4ccc(Br)cc4)[C@H]3C[C@H]2c2ccccc2)cc1	-1.2	3.9	-1.0	-0.4	5.8	0.7	.	.
CC(C)CNc1cccc2c1S(=O)(=O)N(Cc1cn(Cc3ccc(F)cc3)nn1)Cc1ccccc1O2	1.8	.	.	1.7	.	-1.6	.	.
Cc1ccc(C(=O)NC(=S)NNC(=O)c2ccccc2O)cc1	3.9	11.5	19.3*	-0.1	-5.9	4.8	-6.4	3.4
O=C(NNC(=O)c1cc(Cl)ccc1O)c1cccs1	3.9	4.6	24.8*	-1.2	-2.7	-4.1	-14.8	19.3*
CC(C)c1ccc(CN(C)C(=O)c2ccc(S(=O)(=O)NCc3ccco3)cc2)cc1	6.2	1.6	-4.5	15.2	-0.2	-1.3	.	.
O=C1CCCc2cc3c(ccc4ccccc43)cc21	2.9	-1.3	-1.8	-0.1	-6.8	-5.8	.	.
CCC1CCCCN1c1nc(-c2ccncc2)nc2ccccc12 (stereo not given)	-3.3	-5.9	44.2*	1.1	-13.0	1.5	1.5	-3.5
CC1NC(=S)N(Cc2ccccc2)C1=O (stereo not given)	-0.2	3.1	22.4*	-0.7	0.7	0.5	1.4	16.3
O=C(COc1ccccc1[N+](=O)[O-])Nc1ccc(NC(=O)c2cc3ccccc3o2)cc1	-2.9	5.7	4.1	0.7	0.7	2.0	.	.
CC(=O)N1CCN(C2=NC(=O)N(c3ccc(Br)cc3)C(=O)C2)CC1	1.4	.	.	-2.1	.	-1.4	.	.
O=C(c1cc(-c2ccccc2)on1)N1CCC(Oc2cccnc2)CC1	-0.5	.	.	-2.0	.	0.4	.	.
O=C(NNC(=O)c1ccc2ccccc2c1O)NC1CCCCC1	5.3	2.4	20.4*	1.3	-0.1	0.3	-6.5	20.9*
O=C(O)c1cc(O)c2c(c1)[C@@H]([C@H]1c3cc(C(=O)O)cc(O)c3C(=O)c3c(O[C@@H]4O[C@H](CO)[C@@H](O)[C@H](O)[C@H]4O)cccc31)c1cccc(OC3O[C@H](CO)[C@@H](O)[C@H](O)[C@H]3O)c1C2=O (stereo not given in full)	38.1*	10.9	153.1*	79.8*	6.3	74.0*	-13.1	108.7*
Nc1cc2nc3ccccc3oc-2cc1=O	-8.2	.	22.8*	-7.0	-11.5	12.6	1.0	15.3
O=C(N/N=C/c1cc([N+](=O)[O-])ccc1O)c1ccc(COc2ccc3c(c2)CCC3)o1	-1.4	4.4	45.1*	1.9	5.4	-8.6	-5.7	16.5
CCc1nc2ccc(C(=O)NCCCN3CCCC3=O)cn2c1N(CC)CCOC	1.6	-9.0	3.3	-0.9	-19.7	0.4	.	.
CC(=O)Nc1ccc(/C=N/OCC(=O)Nc2ccc(C)cc2)cc1	4.4	-2.0	-0.1	1.7	4.2	1.2	.	.
O=C(OCC(=O)N1CCCC1)c1ccccc1O	3.8	2.7	-0.2	0.3	5.9	-2.2	.	.
O=C1c2ccccc2C(c2nnnn2-c2ccc3c(c2)OCCO3)N1Cc1ccco1 (stereo not given)	-5.5	-4.3	25.2*	-1.7	0.2	2.3	3.5	0.1
COc1ccc(C(=O)NNC(=S)NC(=O)c2cccs2)cc1	0.4	8.8	23.3*	-1.8	-2.9	4.4	3.3	29.6*
CC(C)C[C@@H]1O[C@H](CCc2ccccc2)CC2=C1C(=O)OC(C)(C)O2	0.3	9.3	-6.3	0.1	-8.6	-1.4	.	.
COc1ccccc1-c1nnc(SCC(=O)N2CCCC2)o1	-3.1	5.0	21.1*	-1.8	-9.0	0.0	0.9	18.6
C/C(=N\NC(=O)c1cc(C2CC2)nc2ccccc12)c1ccc(O)cc1O	-0.5	4.0	21.6*	1.6	-9.0	2.6	-12.5	24.4*
O=C(CCCC(=O)c1ccccc1)Nc1ccc(F)cc1	-4.7	-9.2	0.7	-3.4	9.3	2.6	.	.
CCN(CC)c1ccc(NC(=O)c2ccc(=O)[nH]c2)cc1S(=O)(=O)Nc1ccccc1OC	-5.7	2.9	-6.3	-2.7	-1.1	-1.9	.	.
SMILES	MBD2 inh	ARFGAP1 inhibitor	TCR CD3 inh	UHRF1 MBD2 ctr	ASAP1 inh	LEDGF integ inh	BSA probe FL	TCR-CD3 conf
COc1ccc(-n2c(SCC(=O)Nc3ccccc3-c3ccccc3)nnc2-c2ccco2)cc1	1.8	.	.	2.1	.	0.7	.	.
Cc1ccc(C(=O)N2CCN(c3cccc(C)c3C)CC2)o1	-0.4	6.8	32.7*	2.0	-12.1	1.9	3.1	-0.6
C=CCn1c(SCC(=O)NCc2ccco2)nnc1C1CCCCC1	-8.1	-1.7	20.2*	-2.0	-5.2	4.4	3.1	-0.7
CN(c1ccccc1)S(=O)(=O)c1ccc(NC(=O)CC(=O)c2ccccc2)cc1	1.1	1.6	56.2*	-0.6	-0.2	-2.4	6.8	5.0
O=C(COC(=O)c1cc(-c2cccs2)nn1-c1ccccc1)Nc1ccc(Cl)c([N+](=O)[O-])c1	6.5	10.5	44.8*	7.1	0.9	-4.9	-12.3	-5.4
C[C@@H]1CCN(C2CC2)S(=O)(=O)c2ccc(N3CCC[C@@H]3C)cc2O1	-7.6	.	.	-3.0	.	-1.1	.	.
CCOC(=O)N1CCC(N2C(=O)c3ccc(C(=O)NCCOC)cc3C2=O)CC1	7.4	-0.9	0.3	0.1	-1.5	-3.5	.	.
COc1ccc(C2=NOC(C)(c3nnc(-c4ccc(Cl)cc4)o3)C2)cc1 (stereo not given)	-3.0	-3.3	33.6*	-1.0	7.6	0.2	-0.3	-0.4
Cc1cccc(NC(=O)NNC(=O)c2ccc3ccccc3c2O)c1	5.3	-0.6	32.7*	-1.4	4.8	-3.9	-7.6	29.5*
C=CCn1c(COc2ccccc2)nnc1SCC(=O)O	-2.5	-5.6	2.5	-1.9	6.8	2.5	.	.
Cn1cc(CCC(=O)NCCCc2ccccc2)c2ccccc21	1.4	3.1	-2.6	1.3	10.1	-2.0	.	.
O=C(NC(=S)NNC(=O)c1ccccc1O)c1ccc([N+](=O)[O-])cc1	-6.3	2.0	19.3*	-2.1	-15.6	-2.6	-5.2	13.0
C=CCn1c(SCC(=O)NCCOC)nnc1-c1cc2c(s1)CCC(CC)C2 (stereo not given)	4.2	5.0	-1.4	0.1	-5.9	-3.7	.	.
Cc1cccc(OCC(=O)Nc2ccc3c(C)cc(=O)oc3c2)c1	1.4	1.4	-7.0	6.4	9.9	1.5	.	.
Cc1ccc(/C=N/n2c(C)cc(C)c(C#N)c2=O)o1	-4.4	4.0	9.6	4.7	4.0	0.7	.	.
